High-throughput results: PubChem, several laboratories
Compounds with a hit are over-represented: about 2% of the library has one in this group of screens.
CXCR6 block – CXCR6 (human) receptor inhibition; AID 602244; CHO-K1 PathHunter CXCR6 beta-arrestin, luminescence; 360,000 tested, 0.36% active; inhibition, % at 20 µM; in the data active = inhibition above about 34%, passing the limit was not always enough;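 also: antagonist mode with CXCL16 agonist at 10 nM final; 0% = 10 nM CXCL16 with DMSO and 100% = unstimulated wells without agonist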
Target sequence (O00574 whole entry, looked up): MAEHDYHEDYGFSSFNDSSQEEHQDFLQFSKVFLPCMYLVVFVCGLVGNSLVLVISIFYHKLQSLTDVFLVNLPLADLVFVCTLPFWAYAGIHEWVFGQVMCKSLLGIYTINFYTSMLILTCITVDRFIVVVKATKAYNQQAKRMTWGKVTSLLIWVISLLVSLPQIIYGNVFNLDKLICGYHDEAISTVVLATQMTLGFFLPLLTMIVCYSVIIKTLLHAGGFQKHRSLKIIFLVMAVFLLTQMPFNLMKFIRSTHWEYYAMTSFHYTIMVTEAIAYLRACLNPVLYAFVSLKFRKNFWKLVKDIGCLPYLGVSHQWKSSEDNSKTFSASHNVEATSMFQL
CCR6 antagonist – antagonists of human CCR6 receptor; P51684; CHO-K1 CCR6 PathHunter beta-arrestin, luminescence, CCL20-stimulated; inhibition, % at 20 µM; 340,000 tested, 0.49% active; AID 493098;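 active = compounds whose inhibition of the agonist-driven luminescence signal at 20 µM reaches about 50%, limit read from the data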;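 also: cells stimulated with CCL20 at 14 nM final; plate controls were DMSO with CCL20 for no effect and DMSO without agonist for full effect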
Target sequence (P51684 whole entry, looked up): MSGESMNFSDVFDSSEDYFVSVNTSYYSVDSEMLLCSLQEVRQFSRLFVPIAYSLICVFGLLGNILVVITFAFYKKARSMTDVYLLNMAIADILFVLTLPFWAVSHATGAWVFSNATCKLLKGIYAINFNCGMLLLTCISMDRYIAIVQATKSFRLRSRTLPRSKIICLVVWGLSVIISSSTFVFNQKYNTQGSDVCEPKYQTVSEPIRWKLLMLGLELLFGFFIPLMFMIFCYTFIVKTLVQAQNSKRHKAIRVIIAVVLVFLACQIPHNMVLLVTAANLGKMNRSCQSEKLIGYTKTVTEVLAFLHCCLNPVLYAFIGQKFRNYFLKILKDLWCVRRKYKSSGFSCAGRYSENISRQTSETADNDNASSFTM
APJ ag – APJ receptor agonism. P35414. CHO-K1 APJ PathHunter beta-arrestin, luminescence; 0% DMSO wells, 100% apelin. activation, % at 20 µM. 330,000 tested, 0.11% active. AID 2520;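 active = activation more than six SD over the plate average, tested at 20 µM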;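 also: 0% = DMSO alone and 100% = apelin-13 at 10 nM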
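Test system: CHO-K1 APJ beta-arrestin complementation cell line | Compound: Single test compound dose, 20 µM final, 1% DMSO | Incubation: Compound 90 min 25 °C, reagent 1 h | Measured by: beta-gal luminescence | Read-out basis: APJ–arrestin association signal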
FXN GAA850 act – frataxin GAA850 promoter activation; 360,000 tested, 0.56% active; activation, % at 6 µM; HEK293 lucGAA850 FXN promoter luciferase reporter, 24 h; percent of 10 µM SAHA response;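 active = activation above the average of all compounds screened plus 3 SD, cutoff fixed separately per campaign, cut at about 7.5% in these data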;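 also: 0% = DMSO wells and 100% = 10 µM SAHA wells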
EBI2 antag – EBI2 (human) antagonism; inhibition, % at 5 µM; 360,000 tested, 0.81% active; EBI2 beta-arrestin recruitment, luminescence, 7a,25-OHC stimulated; P32249; in the data active = inhibition above about 38%;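 also: enzyme fragment complementation signal reports receptor beta-arrestin coupling in cells; 0% = agonist plus DMSO wells and 100% = wells without agonist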
APJ antagonist – APJ receptor antagonism; P35414; CHO-K1 APJ beta-arrestin complementation, luminescence; inhibition, % at 20 µM; 330,000 tested, 0.32% active;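 active = inhibition above about 40% at 20 µM, limit read from the data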;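 also: cells challenged with 10 nM apelin-13 agonist together with compound; plate controls were apelin-13 plus DMSO wells for no effect and DMSO wells lacking apelin-13 for full effect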
GAA30 FXN cntr – counter-screen for GAA850 frataxin promoter activators: GAA30 promoter activation. activation, % at 6 µM. HEK293 lucGAA30 FXN promoter luciferase, 24 h; DMSO = 0%, 5 µM ipriflavone = 100%. shares compounds with FXN GAA850 act. 1,900 tested, 66% active;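 active = mean activation above the mean of solvent-only control wells plus 3 SD, cut at about 22% in these data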;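 also: counterscreen of GAA850 promoter hits where activity marks nonselective or luminescence artifacts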
GAA850 confirm – GAA850 FXN promoter activation confirmation. activation, % at 6 µM. HEK293 lucGAA850 FXN promoter luciferase reporter, 24 h; 100% = activation by SAHA. AID 588351. shares compounds with FXN GAA850 act. 1,900 tested, 86% active;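 active = mean activation above a set limit taken from the primary screen, cut at about 8% in these data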;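 also: 0% = DMSO wells and 100% = 10 µM SAHA wells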
* = called active by the depositor; · = no result shown.

SMILES	CXCR6 block	CCR6 antagonist	APJ ag	FXN GAA850 act	EBI2 antag	APJ antagonist	GAA30 FXN cntr	GAA850 confirm
CCN(C[C@H]1N[C@@](CC)(C(=O)OC)[C@H]2C(=O)N(Cc3ccccc3)C(=O)[C@@H]12)S(=O)(=O)c1ccc(C)cc1	6.7	-4.6	-2.6	10.1*	5.3	2.6	11.0	8.1*
Cc1cc(C)n(-c2ccc(C(=O)N3CCN(c4ccccn4)CC3)cc2)n1	-1.6	-14.2	-1.5	0.3	-0.9	0.4	·	·
COc1cc(/C=C(\C#N)c2nc3ccccc3[nH]2)ccc1OC(=O)c1ccco1	-2.8	21.1	3.3	7.8*	6.7	6.1	119.4*	35.5*
O=C(Nc1ccccc1C(=O)NC(Cc1ccccc1)C(=O)NC1CCCCC1)c1ccccc1 (centres undefined)	7.4	-6.0	-2.7	7.7*	16.0	0.3	14.8	6.0
O=C(NCC1COc2ccccc2O1)c1ccccc1 (centres undefined)	4.5	16.4	2.2	7.6*	6.5	15.4	88.0*	26.6*
O=S(=O)(Nc1nc2ccccc2nc1N1CCN(c2ccccc2)CC1)c1ccc(F)cc1	-7.6	-12.5	-0.3	8.0*	7.6	-1.0	17.9	9.7*
COc1ccc(C(=O)COC(=O)c2ccc(OC)c(OC)c2)cc1OC	5.1	-1.3	0.7	3.0	-2.0	1.9	·	·
CCN(C[C@H]1N[C@@](CC)(C(=O)OC)[C@H]2C(=O)N(Cc3ccccc3)C(=O)[C@@H]12)S(=O)(=O)c1ccc(OC(F)(F)F)cc1	-4.2	0.1	-3.1	11.5*	3.8	8.0	21.3	10.1*
Brc1ccc2c(c1)-c1ccccc1C1=NCCN12	-3.0	·	·	23.9*	-3.4	·	11.2	130.1*
CCc1ccc(NC(=O)CSc2ccccn2)cc1	2.4	6.1	-2.6	5.9	3.0	3.4	·	·
CCOc1ccc(NS(=O)(=O)c2ccc(C(=O)N(C)CCc3ccc(OC)c(OC)c3)cc2)cc1	-5.7	-3.0	-4.9	9.7*	-3.9	1.1	26.9*	14.8*
COc1ccc(C(=O)N/N=C/c2ccc(OC)c(CN3CCCc4ccccc43)c2)cc1	-1.1	-0.5	0.5	9.3*	9.5	-8.7	20.4	6.6
Cc1ccccc1C(OCC(O)CN1CCN(CCO)CC1)c1ccccc1 (centres undefined)	-8.0	10.6	-1.4	2.8	-2.4	-1.9	·	·
c1ccc(N2CCN(c3cccc(-c4cc5ccccc5s4)n3)CC2)nc1	1.0	·	·	-0.1	-1.0	·	·	·
NNC(=O)CN1C(c2ccccc2Br)=Nc2ccc(Br)cc2C1c1ccccc1 (centres undefined)	-5.0	2.8	-0.5	9.2*	6.7	-1.0	18.2	8.7*
COc1cc2c(cc1NC(=O)C1CCCO1)oc1ccccc12 (centres undefined)	-6.4	-14.9	-3.2	8.6*	13.3	-4.5	108.9*	30.5*
Fc1ccc(-c2cnn3c(-c4ccncc4)ccnc23)cc1	-4.4	19.4	-4.1	8.6*	8.3	9.1	96.4*	29.6*
COc1ccc(C2=CC(=O)N(Nc3ccccc3)C2=O)cc1	9.0	33.3	-1.6	8.2*	3.7	15.2	25.1*	11.0*
COc1ccc(S(=O)(=O)Cc2ccc(C(=O)N3CCCC3)o2)cc1	3.2	5.3	-0.7	-1.6	-5.0	-2.3	·	·
O=C(CCC(=O)OCC(=O)c1ccc([N+](=O)[O-])cc1)NC1CCCCC1	-6.9	-4.4	0.5	-1.3	-9.5	-12.6	·	·
CC(C)N(C)c1ncnc2c1ncn2[C@H]1CN(Cc2ccc3c(c2)OCO3)C[C@@H](CO)O1	7.9	·	·	0.9	9.0	·	·	·
CC(=O)Nc1ccc(C(=O)N2CCCC(c3cc(C(=O)NCc4cccnc4)no3)C2)cc1 (centres undefined)	-2.3	·	·	1.5	-0.3	·	·	·
Clc1ccccc1/C=C/c1nc(-c2cccnc2)no1	16.5	5.3	-2.1	6.8	10.1	-17.4	·	·
Cc1ccc(S(=O)(=O)N2CCN(C(=O)CCCOc3cccc(C)c3)CC2)cc1	-6.8	11.0	-0.7	2.1	28.0	3.8	·	·
COc1ccc(OC)c2sc(N3CCN(c4ccccc4)CC3)nc12	-4.0	2.8	4.3	8.8*	15.2	1.4	39.2*	17.3*
SMILES	CXCR6 block	CCR6 antagonist	APJ ag	FXN GAA850 act	EBI2 antag	APJ antagonist	GAA30 FXN cntr	GAA850 confirm
CCC(C)Cn1cnc2c(SCc3ccccc3F)nc(N)nc21 (centres undefined)	7.2	15.1	·	4.8	9.3	·	·	·
Cc1cccc2nc(CSc3nc4ccc([N+](=O)[O-])cc4[nH]3)c(Br)n12	10.3	51.5*	1.2	13.9*	1.5	19.9	37.5*	16.6*
CCc1ccc(Oc2cc(Cl)nc(N)n2)cc1	8.1	0.3	-3.3	7.7*	6.0	-18.4	103.2*	35.8*
CS(=O)(=O)N1CCN(c2ccc(NC(=O)c3ccc([N+](=O)[O-])o3)cc2)CC1	2.0	-4.9	·	5.8	11.8	·	·	·
CC(C)n1ncc2c(C(=O)NCCc3ccc(S(N)(=O)=O)cc3)cc(C3CC3)nc21	-7.0	5.8	-1.3	1.3	-2.6	7.1	·	·
Cc1ccc(N2C(=O)N3[C@H](c4cccc(C)c4)[C@@H]4C(=O)N(Cc5ccccc5)C(=O)[C@@H]4[C@]3(C)C2=O)cc1	-4.5	3.6	2.3	7.6*	-2.1	7.2	17.7	8.5*
CCOC(=O)Cn1nc2oc(=O)c(CCN3CCN(c4ccccc4OC)CC3)c(C)c2c1C	5.0	·	·	0.2	-5.6	·	·	·
N#C/C(=C\C=C\c1ccccc1[N+](=O)[O-])C(=O)NC1CCCCC1	7.6	0.3	-3.0	14.0*	8.2	-23.0	-33.5	17.6*
CCOC(=O)N1CCN(C(=O)c2ccc(CS(=O)(=O)c3ccc(OC)cc3)o2)CC1	-9.2	6.2	-2.4	13.6*	1.9	3.7	20.5	7.1
Cc1ccc(NC(=O)CSc2nn(-c3ccc(Cl)cc3)c(=S)s2)cc1S(=O)(=O)N(C)C	4.0	2.8	1.1	10.4*	25.4	12.9	5.8	5.8
C=CCNCCCCOc1ccc(OCc2ccccc2)cc1	4.7	13.5	-3.4	9.1*	-7.5	2.7	102.1*	49.0*
C/C(=N\Nc1ncc(Cl)cc1Cl)c1ccc(C#N)cc1	1.1	9.4	-2.0	0.9	9.0	-0.8	·	·
Nc1n[nH]c(N)c1N=Nc1ccc(F)cc1	4.0	24.6	-1.2	1.6	4.8	5.5	·	·
Cc1ccc(NN2C(=O)C=C(c3ccc(Cl)cc3)C2=O)cc1	0.3	12.1	4.5	9.5*	46.2*	-11.9	-6.2	18.5*
Cc1cc(Br)cn2c(Cc3cccc(F)c3)c(-c3ccc(C#N)cc3)nc12	8.4	·	·	·	26.4	·	·	·
COc1ccc(NC(=S)Nc2cc(C)ccn2)c(OC)c1	5.4	-20.0	-2.6	6.7	-0.8	-16.7	·	·
Cc1ccc(NC(=O)C2CCCN(c3ncccn3)C2)cc1F (centres undefined)	-3.1	-4.3	0.6	7.6*	3.7	-16.0	112.6*	31.5*
COc1ccc(-c2csc(NC(=S)NC(=O)c3ccccc3)n2)cc1Br	8.1	12.4	-6.8	-0.5	7.2	23.0	·	·
